First the molecules themselves.
B1: tRNA (parent)
chain: GUUCCGUUGGCGUAAUGGUAACGCGUCUCCCUCCUAAGGAGAAGACUGCGGGUUCGAGUCCCGUACGGAACG

This passage reports yeast fitness results from the RNAGym collection of RNA variant scans (doi:10.1126/science.aae0568).

This sample holds only a part of the variants without activity.

The variants in the data set derive from B1. Kind of data set: yeast fitness relative to wild type (ratio to wild type); higher = fitter; tRNA-Arg(CCU), competitive growth, 37 C, YPD. The gist of the method:
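Start and end populations of a pooled competition were compared by 100-nucleotide paired-end sequencing of gene amplicons. The Saccharomyces cerevisiae strains carried tRNA-Arg(CCU) gene variants at the native genomic locus, synthesised with a 3% per-site mutation rate at 69 sites, and competed in YPD at 37°C for 24 hours in six parallel replicates. Darwinian fitness relative to wild type was based on the change in genotype frequencies. Genotypes required ≥ 100 starting reads, and estimates < 0.5 were set to 0.5.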
Take GUUCCGUUAGCGUAAUGGUAACGCGUCUCGCUCCUAAGGAGAAGACUGCGGGUUCGACUCCCGUACGGAACG [G9A C30G G58C]: the yeast fitness is no more than 0.5.
As for GUUCCGUUAGCGUAAUGGUAACGCGUCUCUCUACUUAGGAGAAGACUGUGGGUUCGAGUCCCGUACGGAACG [G9A C30U C33A A36U C49U], the figure is no more than 0.5; as for GUUCCGUUAGCGUAAUGGUAACGCGUGUCCCUCAUAAGGAGAAGAGUGCGGGUUAGAGUCCCAUACGGAACG [G9A C27G C34A C46G C55A G63A], no more than 0.5; as for GUUCCGUUAGCGUAAUGGUAACGCGUCUCGCCCCUAAGGAAAAGACUGCGGGUUCGUGUCCCGUACGGAACG [G9A C30G U32C G41A A57U], no more than 0.5.
GUUCCGUUAGCGUAAUGGUAACGCGUCUACCUCCUAAGGAGAAGACUGCGGGUUCGAGUCCCGUACGGAACG [G9A C29A]: the yeast fitness came out at 0.735.
Turning to GUUCCGUUAGCGUAAUGGUAACGCGUCUGCCUCCUAAGGAGAAGACUGCGGGUUCGAGUCCCGUACGGAACG [G9A C29G], the yeast fitness was 0.555.
In the case of GUUCCGUUAGCGUAAUGGUAACGCGUCUCUCUCCUAAGGAGAAGACUGCGGAUUCGAGUCCCGUACGGAACG [G9A C30U G52A] it was no more than 0.5; in that of GUUCCGUUAGCGUAAUGGUAACGCGUCUACCUCAUAAGGAGAAGACUGCGGGUUCGAGUCCCGUACGGAACG [G9A C29A C34A], 0.576.
In the case of GUUCCGUUAGCGUAAUGGUAACGCGUCUACCUCCUAAGGAGAAGACUGCAGGUUCGAGUCCCGUACGGAACG [G9A C29A G50A] it was 0.62.
In the case of GUUCCGUUAGCGUAAUGGUAACGCGUCUUCCUCCUAAGGAGAAGACUGCGGGUUUGAGUCCCGUACGGAACG [G9A C29U C55U] it was 0.535; in that of GUUCCGUUAGCGUAAUGGUAACGCGUCUUCUUCCUAAGGAGUAGACUGCGGGUUCGAGUCCCGUACGGAACG [G9A C29U C31U A42U], 0.615; in that of GUUCCGUUAGCGUAAUGGUAACGCGUCUGCCUCCUAAGGAGAAGACUGCGGGUUCGAGUCCCGUAUGGAACG [G9A C29G C66U], no more than 0.5.
Turning to GUUCCGUUAGCGUAAUGGUAACGCGUUUCCCUCCUAAGGAGAAGAGUGCGGGUUCGAGUCCCGUACGGAACG [G9A C27U C46G], the yeast fitness worked out at 0.708.
In the case of GUUCCGUUAGCGUAAUGGUAACGCGUGUCCCUGCUAAGGAGAAGACUGCGGGUUGGCGUCCCGUACGGAACG [G9A C27G C33G C55G A57C] it was no more than 0.5.
In the case of GUUCCGUUAGCGUAAUGGUAACGCGUCUUCCUCCUAAGGAGAAGAUUGCGGGUUCGAGUCCCGUACGGAACG [G9A C29U C46U], the yeast fitness was determined as 0.626.
As for GUUCCGUUAGCGUAAUGGUAACGCGUCUCACUCCUAAGGAGCAGACUGCGGGUUCGAGUCCCGUACGAAACG [G9A C30A A42C G68A], the figure is no more than 0.5; as for GUUCCGUUAGCGUAAUGGUAACGCGUCUGCCUCCUAAGGAGAAGUGUACGGGUUCCAGUCCCGUACGGAACG [G9A C29G A45U C46G G48A G56C], no more than 0.5.
In the case of GUUCCGUUAGCGUAAUGGUAACGCGUCUCACUCCUAAGGAGAAGACUGCGGGUUCGCGUCCCGUACGGAUCG [G9A C30A A57C A70U] it was no more than 0.5.
In the case of GUUCCGUUAGCGUAAUGGUAACGCGUUUCCCUCCUAAGGAGAGGACUGCGGGUUCGAGUCCCGUACGGAACG [G9A C27U A43G] it was 0.588.
For GUUCCGUUAGCGUAAUGGUAACGCGUCUGCCUCCUAAGGAGAAGACUGCGGGUUCGGGUCCCGUACGGAACG [G9A C29G A57G], the yeast fitness was no more than 0.5.
With GUUCCGUUAGCGUAAUGGUAACGCGUCUACAUCCUAAGGCGAAAACUGCGGGUUCGAGACCCGUACGGAACG [G9A C29A C31A A40C G44A U59A], the yeast fitness is no more than 0.5.
In the case of GUUCCGUUAGCGUAAUGGUAACGCGUUUCCCUCCUAAGGAGAAGACUGCGGGUUCAAGUCCCGUACAGAACG [G9A C27U G56A G67A] it was no more than 0.5.
As for GUUCCGUUAGCGUAAUGGUAACGCGUUUCCCUCCUAAGGAGAAGCCUGCGGGUUCGAGUCCCGUACGGAACG [G9A C27U A45C], the figure is 0.904; as for GUUCCGUUAGCGUAAUGGUAACGCGUCUACCUCCUAAGGAGAAGACUACGGGUUCGAGUCCCGUACGGAACG [G9A C29A G48A], no more than 0.5; as for GUUCCGUUAGCGUAAUGGUAACGCGUCUGGCUCCUAAGGAGAAGAGUGCGGGUUCGAGUCCCGUACGGAACG [G9A C29G C30G C46G], no more than 0.5.
As for GUUCCGUUAGCGUAAUGGUAACGCGUCUACCUCAUAAGGAGAAGACUGCGGGUUCGAGUCCCGUACCGAACG [G9A C29A C34A G67C], the figure is no more than 0.5.
Turning to GUUCCGUUAGCGUAAUGGUAACGCGUCUCUCUACUUAGGAGAUGACUGCGGGUUCGAGUCCCGUACGGAACG [G9A C30U C33A A36U A43U], the yeast fitness is no more than 0.5.
In the case of GUUCCGUUAGCGUAAUGGUAACGCGUGUCCCUCAUAAGGAGAAGAGUGCGGGUUCGAGUCCCGUACGGAACG [G9A C27G C34A C46G] it was no more than 0.5; in that of GUUCCGUUAGCGUAAUGGUAACGCGUCUUCCACCUAAGGAGAUGACUGCGGGUUCGAGUCGCGUCGGGAACG [G9A C29U U32A A43U C61G A65C C66G], no more than 0.5; in that of GUUCCGUUAGCGUAAUGGUAACGCGUCUUCCUCCUAAGGAGAGGACUGCGGGUUCGAGUCCCGUACGUAACG [G9A C29U A43G G68U], 0.527.
As to GUUCCGUUAGCGUAAUGGUAACGCGUCUCACUCCUAAGGAGAAGCCUGAGGGUUCGAGUCCCGUACGGAACG [G9A C30A A45C C49A], the yeast fitness amounted to 0.651.
As for GUUCCGUUAGCGUAAUGGUAACGCGUCUCGCUCCUAAGGAGACGACUGCGGGUUCGAGUCCCGUACGGAACG [G9A C30G A43C], the figure is no more than 0.5.
As for GUUCCGUUAGCGUAAUGGUAACGCGUCUCUCUCCUAAGGAGAAGACUGCGGGUUCGAGUCCCGUACGCAACG [G9A C30U G68C], the yeast fitness is no more than 0.5.
As for GUUCCGUUAGCGUAAUGGUAACGCGUCUCACUCCUAAAGAGCAGACUGCGGGUUCGAGUCUCGUACGGAACG [G9A C30A G38A A42C C61U], the figure is no more than 0.5; as for GUUCCGUUAGCGUAAUGGUAACGCGUCUCUCUCCUAAGGAGAAAACUGCGGGUUCGAGUCCCGUUCGGAACG [G9A C30U G44A A65U], 0.578; as for GUUCCGUUAGCGUAAUGGUAACGCGUCUCUCUCCUAAGGAGAAGACUGUGGGUUCGAGUCCCGAACGGAACG [G9A C30U C49U U64A], no more than 0.5.
As for GUUCCGUUAGCGUAAUGGUAACGCGUCUCGCUCCUAAGGAGAAGACUGCGGGUUCGAGUCCCGUACGGAUCG [G9A C30G A70U], the figure is 0.57.
As for GUUCCGUUAGCGUAAUGGUAACGCGUCUCUCUCGUAAGGCGAAGACUGGGGGUUCGAGUCCCGUACGCAACG [G9A C30U C34G A40C C49G G68C], the figure is no more than 0.5.
